In ChEMBL document CHEMBL4680131, “Fangchinoline derivatives induce cell cycle arrest and apoptosis in human leukemia cell lines via suppression of the PI3K/AKT and MAPK signaling pathway” (Eur J Med Chem, 2020):

Experiments:
[1] = system: MDA-MB-231; experiment: Cytotoxicity against human MDA-MB-231 cells assessed as reduction in cell viability incubated for 48 hrs by MTT assay; type: functional, cell-based; settings: MDA-MB-231, 48 h
Procedure, shortened: (§1)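 MTT viability after 48 h exposure. Cells (1×10^4/well) were allowed 24 h at 37 °C before dosing. Leukemia lines were grown in RPMI and breast lines in high-glucose DMEM, each with 5% FBS under 5% CO2. MTT was added for 4 h, formazan dissolved in DMSO, and absorbance read at 490 nm. Triplicate wells; values averaged over at least 3 independent experiments.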

[2] = system: MCF7; experiment: Cytotoxicity against human MCF-7 cells assessed as reduction in cell viability incubated for 48 hrs by MTT assay; type: functional, cell-based; settings: MCF7, 48 h; procedure, shortened: as §1
[3] = system: HEL; experiment: Cytotoxicity against human HEL cells assessed as reduction in cell viability incubated for 48 hrs by MTT assay; type: functional, cell-based; procedure, shortened: as §1
[4] = system: K562; experiment: Cytotoxicity against human K562 cells assessed as reduction in cell viability incubated for 48 hrs by MTT assay; type: functional, cell-based; settings: K562, 48 h; procedure, shortened: as §1
[5] = Inhibition of AKT (unknown origin) by ELISA assay; set-up: species or system Homo sapiens
Procedure, shortened: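 Akt kinase activity kit run per the manufacturer's protocol. Akt source was lysate of compound-treated human leukemia HEL cells, purified on a Mono Q anion-exchange column before the kinase measurement. HEL cells were grown in RPMI with 5% FBS at 37 °C and 5% CO2. The value is reported as an IC50.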

Compound	IC50 [1] [µM]	IC50 [2] [µM]	IC50 [3] [µM]	IC50 [4] [µM]	IC50 [5] [µM]
CC[C@]1(O)C[C@@H]2CN(CCc3c([nH]c4ccccc34)[C@@](C(=O)OC)(c3cc4c(cc3OC)N(C)[C@H]3[C@@](O)(C(=O)OC)[C@H](OC(C)=O)[C@]5(CC)C=CCN6CC[C@]43[C@@H]65)C2)C1 [VINBLASTINE]	17.7	37.5	16	9.49	–
COc1ccc2cc1Oc1ccc(cc1)C[C@H]1c3cc(c(OC)cc3CCN1C)Oc1c(OC(=O)C(Cl)(Cl)Cl)c(OC)cc3c1[C@H](C2)N(C)CC3	4.05	7.14	3.54	3.3	–
COc1ccc2cc1Oc1ccc(cc1)C[C@H]1c3cc(c(OC)cc3CCN1C)Oc1c(OC(=O)c3ccc(Cl)c(Cl)c3)c(OC)cc3c1[C@H](C2)N(C)CC3	18.3	10.8	4.56	8.52	–
COc1ccc2cc1Oc1ccc(cc1)C[C@H]1c3cc(c(OC)cc3CCN1C)Oc1c(OC)c(OC)cc3c1[C@H](C2)N(C)CC3 [FANCHININ]	18.4	19.6	19.7	6.43	–
COc1ccc2cc1Oc1ccc(cc1)C[C@H]1c3cc(c(OC)cc3CCN1C)Oc1c(OC(=O)CBr)c(OC)cc3c1[C@H](C2)N(C)CC3	17.8	22.1	25.9	14.3	–
CCCCCC(=O)Oc1c(OC)cc2c3c1Oc1cc4c(cc1OC)CCN(C)[C@H]4Cc1ccc(cc1)Oc1cc(ccc1OC)C[C@@H]3N(C)CC2	11.3	12	21	13.3	–
COc1ccc2cc1Oc1ccc(cc1)C[C@H]1c3cc(c(OC)cc3CCN1C)Oc1c(OC(=O)c3ccc(Cl)cc3Cl)c(OC)cc3c1[C@H](C2)N(C)CC3	28	> 100	10.2	6.11	–
COc1ccc2cc1Oc1ccc(cc1)C[C@H]1c3cc(c(OC)cc3CCN1C)Oc1c(OC(=O)/C=C/c3ccccc3)c(OC)cc3c1[C@H](C2)N(C)CC3	7.9	16.1	10.2	9.43	–
COc1ccc2cc1Oc1ccc(cc1)C[C@H]1c3cc(c(OC)cc3CCN1C)Oc1c(OC(=O)c3cccc(Cl)c3)c(OC)cc3c1[C@H](C2)N(C)CC3	8.03	4.42	4.26	3.79	–
COc1ccc2cc1Oc1ccc(cc1)C[C@H]1c3cc(c(OC)cc3CCN1C)Oc1c(OC(=O)C(C)(C)C)c(OC)cc3c1[C@H](C2)N(C)CC3	8.56	7.69	3.73	4.03	–
COc1ccc2cc1Oc1ccc(cc1)C[C@H]1c3cc(c(OC)cc3CCN1C)Oc1c(OC(=O)N3CCCOC3)c(OC)cc3c1[C@H](C2)N(C)CC3	15.1	25.2	40.2	15.9	–
COc1ccc2cc1Oc1ccc(cc1)C[C@H]1c3cc(c(OC)cc3CCN1C)Oc1c(OC(=O)c3ccccc3Cl)c(OC)cc3c1[C@H](C2)N(C)CC3	5.41	6.26	3.22	3.58	–
COc1ccc2cc1Oc1ccc(cc1)C[C@H]1c3cc(c(OC)cc3CCN1C)Oc1c(OC(=O)c3c(Cl)cc(Cl)cc3Cl)c(OC)cc3c1[C@H](C2)N(C)CC3	23	18.2	7.65	7.6	–
COc1ccc2cc1Oc1ccc(cc1)C[C@H]1c3cc(c(OC)cc3CCN1C)Oc1c(OC(=O)c3ccc(Cl)cc3)c(OC)cc3c1[C@H](C2)N(C)CC3	7.55	8.63	2.81	2.8	–
C=CC(=O)Oc1c(OC)cc2c3c1Oc1cc4c(cc1OC)CCN(C)[C@H]4Cc1ccc(cc1)Oc1cc(ccc1OC)C[C@@H]3N(C)CC2	5.03	7.28	4.27	6.77	–
CCN(CC)C(=O)Oc1c(OC)cc2c3c1Oc1cc4c(cc1OC)CCN(C)[C@H]4Cc1ccc(cc1)Oc1cc(ccc1OC)C[C@@H]3N(C)CC2	9.04	23.7	2.98	3.74	–
COc1ccc2cc1Oc1ccc(cc1)C[C@H]1c3cc(c(OC)cc3CCN1C)Oc1c(OC(=O)CCCCl)c(OC)cc3c1[C@H](C2)N(C)CC3	8.68	12.4	7.86	6.55	–
COc1ccc2cc1Oc1ccc(cc1)C[C@H]1c3cc(c(OC)cc3CCN1C)Oc1c(OC(=O)C3CC3)c(OC)cc3c1[C@H](C2)N(C)CC3	13.5	> 100	21.3	17.5	–
COc1ccc2cc1Oc1ccc(cc1)C[C@H]1c3cc(c(OC)cc3CCN1C)Oc1c(OC(=O)CCCl)c(OC)cc3c1[C@H](C2)N(C)CC3	9.47	18.8	4.84	6.47	–
COc1ccc2cc1Oc1ccc(cc1)C[C@H]1c3cc(c(OC)cc3CCN1C)Oc1c(O)c(OC)cc3c1[C@H](C2)N(C)CC3 [FANGCHINOLINE]	58.6	17.4	22.7	5.94	> 20
CCN(C)C(=O)Oc1c(OC)cc2c3c1Oc1cc4c(cc1OC)CCN(C)[C@H]4Cc1ccc(cc1)Oc1cc(ccc1OC)C[C@@H]3N(C)CC2	9.89	20.6	3.46	5.89	–
COc1ccc2cc1Oc1ccc(cc1)C[C@H]1c3cc(c(OC)cc3CCN1C)Oc1c(OC(=O)C=C(C)C)c(OC)cc3c1[C@H](C2)N(C)CC3	10.3	> 100	5.16	5.39	–
COc1ccc2cc1Oc1ccc(cc1)C[C@H]1c3cc(c(OC)cc3CCN1C)Oc1c(OC(=O)c3cccc4ccccc34)c(OC)cc3c1[C@H](C2)N(C)CC3	16.5	8.19	3.46	4.59	–
C=CCCCCCCCCC(=O)Oc1c(OC)cc2c3c1Oc1cc4c(cc1OC)CCN(C)[C@H]4Cc1ccc(cc1)Oc1cc(ccc1OC)C[C@@H]3N(C)CC2	13	8.57	15.7	10.4	–
COc1ccc2cc1Oc1ccc(cc1)C[C@H]1c3cc(c(OC)cc3CCN1C)Oc1c(OC(=O)CCl)c(OC)cc3c1[C@H](C2)N(C)CC3	10	30.1	10.8	12.3	–
COc1ccc2cc1Oc1ccc(cc1)C[C@H]1c3cc(c(OC)cc3CCN1C)Oc1c(OC(=O)c3ccc(Br)cc3)c(OC)cc3c1[C@H](C2)N(C)CC3	5.58	6.84	2.31	3.06	–
COc1ccc2cc1Oc1ccc(cc1)C[C@H]1c3cc(c(OC)cc3CCN1C)Oc1c(OC(=O)N3c4ccccc4Sc4ccccc43)c(OC)cc3c1[C@H](C2)N(C)CC3	10.1	20.7	17.6	12.4	–
